# Entries after “also recorded” stand apart in the source; their conditions may differ.
# Tests used:
# [1] = system: Chinese patients with type 2 diabetes; test: Safety and tolerability; format: in vivo, human; settings: during the study
# Summary of the method: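 Adults aged 20–70 with T2D and BMI ≥ 23.0 kg/m2 received once-weekly SC test compound or placebo, followed by 4 weeks of follow-up. AEs were recorded on an electronic CRF with investigator-assessed relatedness. TEAEs were events arising or worsening after treatment start. Also collected: laboratory values, vital signs, ECG, injection-site reactions and hypoglycaemia (glucose ≤ 70.0 mg/dL, graded per International Hypoglycaemia Study Group). All enrolled patients were included.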
# [2] = Tirzepatide plasma pharmacokinetics after multiple SC doses; format: in vivo, human; settings: Chinese patients with T2D, QW SC 2.5–15.0 mg
# Summary of the method: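 Plasma test compound concentrations were measured after once-weekly SC doses escalated from 2.5 mg by 2.5 mg every 4 weeks, to 10.0 mg or 15.0 mg. Cmax, AUC, Tmax and T½ were derived. T½ was calculated over periods both shorter and longer than the resulting T½. Patients with ≥1 dose and evaluable data were analysed.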
# [3] = system: Chinese patients with type 2 diabetes; test: Pharmacodynamics: change from baseline in HbA1c, FPG, 7-point SMBG, meal intake; format: in vivo, human; settings: both tirzepatide groups; not apparent in placebo
# [4] = system: Chinese patients with type 2 diabetes; test: Immunogenicity: anti-drug antibodies; format: in vivo, human
# Summary of the method: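 Randomised 5:1, double-blind, placebo-controlled. Test compound or placebo given once weekly SC, starting at 2.5 mg and rising 2.5 mg every 4 weeks to 10.0 or 15.0 mg. Frequency and percentage of patients with pre-existing and treatment-emergent ADAs were recorded. Treatment-induced meant a titer twofold/1-dilution above the minimum required dilution with no baseline ADA. Treatment-boosted meant a fourfold/2-dilution titer rise over a positive baseline.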
# [5] = global and Japanese patient populations, single and multiple doses; cited from earlier work
# [6] = all 20 patients treated with tirzepatide, treatment-induced
compound,measurement,setting,value
"CC[C@H](C)[C@H](NC(=O)[C@H](CC(C)C)NC(=O)[C@H](Cc1c[nH]c2ccccc12)NC(=O)[C@H](CCC(N)=O)NC(=O)[C@@H](NC(=O)[C@H](Cc1ccccc1)NC(=O)[C@H](C)NC(=O)[C@H](CCCCNC(=O)COCCOCCNC(=O)COCCOCCNC(=O)CC[C@H](NC(=O)CCCCCCCCCCCCCCCCCCC(=O)O)C(=O)O)NC(=O)[C@H](CCC(N)=O)NC(=O)[C@H](C)NC(=O)[C@@H](NC(=O)[C@H](CCCCN)NC(=O)[C@H](CC(=O)O)NC(=O)[C@H](CC(C)C)NC(=O)C(C)(C)NC(=O)[C@@H](NC(=O)[C@H](CO)NC(=O)[C@H](Cc1ccc(O)cc1)NC(=O)[C@H](CC(=O)O)NC(=O)[C@H](CO)NC(=O)[C@@H](NC(=O)[C@H](Cc1ccccc1)NC(=O)[C@@H](NC(=O)CNC(=O)[C@H](CCC(=O)O)NC(=O)C(C)(C)NC(=O)[C@@H](N)Cc1ccc(O)cc1)[C@@H](C)O)[C@@H](C)O)[C@@H](C)CC)[C@@H](C)CC)C(C)C)C(=O)N[C@@H](C)C(=O)NCC(=O)NCC(=O)N1CCC[C@H]1C(=O)N[C@@H](CO)C(=O)N[C@@H](CO)C(=O)NCC(=O)N[C@@H](C)C(=O)N1CCC[C@H]1C(=O)N1CCC[C@H]1C(=O)N1CCC[C@H]1C(=O)N[C@@H](CO)C(N)=O [Tirzepatide, tirzepatide]",deaths or SAEs in patients receiving tirzepatide,[1]; both tirzepatide groups,no serious adverse events reported; also recorded: No deaths or SAEs occurred
same,changes in vital signs measurements,[1],No clinically meaningful changes
same,"T½, range of values across weeks and cohorts",[2],124 to 145 h
same,meal intake between baseline and end of study,[3],trend towards a decrease
same,"ADA-positive patients post-baseline, number",[4]; 2.5–10.0 mg group,five
same,"ADA-positive patients post-baseline, number",[4]; 2.5–15.0 mg group,three
same,"ADA-positive patients post-baseline, number",[4]; [6],Eight
same,"ADA-positive patients post-baseline, percentage",[4]; [6],40%
same,ADAs at baseline,[4]; baseline,No ADAs were detected
same,"impact of ADA-positive status on safety, PK and PD",[4]; in vivo,no apparent impact
same,median Tmax range,[5],24 to 48 h

# Source: article PMC10329955 (Advances in Therapy, 2023)
